Reference: ChEMBL document CHEMBL5376013, “Design, synthesis and biological evaluation of novel morpholinopyrimidine-5-carbonitrile derivatives as dual PI3K/mTOR inhibitors” (RSC Med Chem, 2024)

Tests used:
Assay type in all cases: functional
Details in all cases: read-out: GI
MDA-MB-468 = assay: Antitumor activity against human MDA-MB-468 cells assessed as growth inhibition at 10 uM relative to control
Summary of the method: (§1)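 After drug addition, plates were incubated 48 h at 37 °C under 5% CO2. Adherent cells were fixed with cold TCA (10% final, 60 min, 4 °C) and suspension cells with 16% final TCA. Staining used 0.4% SRB in 1% acetic acid, solubilized in 10 mM trizma, read at A515. Percent growth was calculated from time-zero, control and treated absorbances.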

A498 = assay: Antitumor activity against human A498 cells assessed as growth inhibition at 10 uM relative to control; summary of the method: as §1
RPMI-8226 = assay: Antitumor activity against human RPMI-8226 cells assessed as growth inhibition at 10 uM relative to control; summary of the method: as §1
SF-295 = assay: Antitumor activity against human SF-295 cells assessed as growth inhibition at 10 uM relative to control; summary of the method: as §1
SF-539 = assay: Antitumor activity against human SF-539 cells assessed as growth inhibition at 10 uM relative to control; summary of the method: as §1
SK-MEL-5 = assay: Antitumor activity against human SK-MEL-5 cells assessed as growth inhibition at 10 uM relative to control
Summary of the method: (§2)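 Drug exposure 48 h at 37 °C, 5% CO2. Adherent cells fixed with cold TCA (10% final), suspension cells with TCA (16% final). Stained with 0.4% SRB in 1% acetic acid, dissolved in 10 mM Tris, A515. Growth relative to time-zero and untreated control.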

U-251 = assay: Antitumor activity against human U-251 cells assessed as growth inhibition at 10 uM relative to control; summary of the method: as §2
CCRF-CEM = assay: Antitumor activity against human CCRF-CEM cells assessed as growth inhibition at 10 uM relative to control; summary of the method: as §1
SK-MEL-2 = assay: Antitumor activity against human SK-MEL-2 cells assessed as growth inhibition at 10 uM relative to control; summary of the method: as §1
T47D = assay: Antitumor activity against human T47D cells assessed as growth inhibition at 10 uM relative to control; summary of the method: as §2
HCT-116 = assay: Antitumor activity against human HCT-116 cells assessed as growth inhibition at 10 uM relative to control; summary of the method: as §1
A549 = assay: Antitumor activity against human A549 cells assessed as growth inhibition at 10 uM relative to control; summary of the method: as §1
SW-620 = assay: Antitumor activity against human SW-620 cells assessed as growth inhibition at 10 uM relative to control; summary of the method: as §2
HOP-62 = assay: Antitumor activity against human HOP-62 cells assessed as growth inhibition at 10 uM relative to control; summary of the method: as §1
Malme-3M = assay: Antitumor activity against human Malme-3M cells assessed as growth inhibition at 10 uM relative to control; summary of the method: as §1
MDA-MB-435 = assay: Antitumor activity against human MDA-MB-435 cells assessed as growth inhibition at 10 uM relative to control; summary of the method: as §1
SR = assay: Antitumor activity against human SR cells assessed as growth inhibition at 10 uM relative to control; summary of the method: as §2
NCI-H226 = assay: Antitumor activity against human NCI-H226 cells assessed as growth inhibition at 10 uM relative to control; summary of the method: as §1
HCT-15 = assay: Antitumor activity against human HCT-15 cells assessed as growth inhibition at 10 uM relative to control; summary of the method: as §1
NCI-H23 = assay: Antitumor activity against human NCI-H23 cells assessed as growth inhibition at 10 uM relative to control; summary of the method: as §1
K562 = assay: Antitumor activity against human K562 cells assessed as growth inhibition at 10 uM relative to control; summary of the method: as §1
SF-268 = assay: Antitumor activity against human SF-268 cells assessed as growth inhibition at 10 uM relative to control; summary of the method: as §1
HT-29 = assay: Antitumor activity against human HT-29 cells assessed as growth inhibition at 10 uM relative to control; summary of the method: as §1
TK-10 = assay: Antitumor activity against human TK-10 cells assessed as growth inhibition at 10 uM relative to control; summary of the method: as §2
CAKI-1 = assay: Antitumor activity against human CAKI-1 cells assessed as growth inhibition at 10 uM relative to control; summary of the method: as §1
MDA-MB-231 = assay: Antitumor activity against human MDA-MB-231 cells assessed as growth inhibition at 10 uM relative to control; summary of the method: as §1
UACC-62 = assay: Antitumor activity against human UACC-62 cells assessed as growth inhibition at 10 uM relative to control; summary of the method: as §2
RXF 393 = assay: Antitumor activity against human RXF 393 cells assessed as growth inhibition at 10 uM relative to control; summary of the method: as §1
COLO 205 = assay: Antitumor activity against human COLO 205 cells assessed as growth inhibition at 10 uM relative to control; summary of the method: as §1
HL-60 = assay: Antitumor activity against human HL-60 cells assessed as growth inhibition at 10 uM relative to control; summary of the method: as §1
MOLT-4 = assay: Antitumor activity against human MOLT-4 cells assessed as growth inhibition at 10 uM relative to control; summary of the method: as §1
UO-31 = assay: Antitumor activity against human UO-31 cells assessed as growth inhibition at 10 uM relative to control; summary of the method: as §2
SNB-75 = assay: Antitumor activity against human SNB-75 cells assessed as growth inhibition at 10 uM relative to control; summary of the method: as §2
IGROV-1 = assay: Antitumor activity against human IGROV-1 cells assessed as growth inhibition at 10 uM relative to control; summary of the method: as §1
ACHN = assay: Antitumor activity against human ACHN cells assessed as growth inhibition at 10 uM relative to control; summary of the method: as §1
DU-145 = assay: Antitumor activity against human DU-145 cells assessed as growth inhibition at 10 uM relative to control; summary of the method: as §1
LOX IMVI = assay: Antitumor activity against human LOX IMVI cells assessed as growth inhibition at 10 uM relative to control; summary of the method: as §1
Hs-578T = assay: Antitumor activity against human Hs-578T cells assessed as growth inhibition at 10 uM relative to control; summary of the method: as §1
NCI/ADR-RES = assay: Antitumor activity against human NCI-ADR-RES cells assessed as growth inhibition at 10 uM relative to control; summary of the method: as §1
786-0 = assay: Antitumor activity against human 786-0 cells assessed as growth inhibition at 10 uM relative to control; summary of the method: as §1
OVCAR-8 = assay: Antitumor activity against human OVCAR-8 cells assessed as growth inhibition at 10 uM relative to control; summary of the method: as §1
SN12C = assay: Antitumor activity against human SN12C cells assessed as growth inhibition at 10 uM relative to control; summary of the method: as §2
HOP-92 = assay: Antitumor activity against human HOP-92 cells assessed as growth inhibition at 10 uM relative to control; summary of the method: as §1
MCF7 = assay: Antitumor activity against human MCF7 cells assessed as growth inhibition at 10 uM relative to control; summary of the method: as §1
SK-OV-3 = assay: Antitumor activity against human SK-OV-3 cells assessed as growth inhibition at 10 uM relative to control; summary of the method: as §2
NCI-H522 = assay: Antitumor activity against human NCI-H522 cells assessed as growth inhibition at 10 uM relative to control; summary of the method: as §1

With `CSc1nc(Cl)c(C#N)c(-c2ccc(Cl)cc2)n1` the inhibition of growth at 10 µM (MDA-MB-468) was under 1%, the inhibition of growth at 10 µM (A498) was under 1% and the inhibition of growth at 10 µM (RPMI-8226) was under 1%. The inhibition of growth at 10 µM (SF-295) was under 1%, the inhibition of growth at 10 µM (SF-539) was under 1% and the inhibition of growth at 10 µM (SK-MEL-5) was under 1%. For the same compound, the inhibition of growth at 10 µM (U-251) was under 1%, the inhibition of growth at 10 µM (CCRF-CEM) was 26.1% and the inhibition of growth at 10 µM (SK-MEL-2) was under 1%. For the same compound, the inhibition of growth at 10 µM (T47D) was under 1%, the inhibition of growth at 10 µM (HCT-116) was under 1% and the inhibition of growth at 10 µM (A549) was under 1%. For the same compound, the inhibition of growth at 10 µM (SW-620) was under 1%, the inhibition of growth at 10 µM (HOP-62) was under 1% and the inhibition of growth at 10 µM (Malme-3M) was under 1%. It also gave an inhibition of growth at 10 µM (MDA-MB-435) of under 1%, an inhibition of growth at 10 µM (SR) of 58.5% and an inhibition of growth at 10 µM (NCI-H226) of under 1%. For the same compound, the inhibition of growth at 10 µM (HCT-15) was under 1%, the inhibition of growth at 10 µM (NCI-H23) was under 1% and the inhibition of growth at 10 µM (K562) was 44.5%. For the same compound, the inhibition of growth at 10 µM (SF-268) was under 1%, the inhibition of growth at 10 µM (HT-29) was under 1% and the inhibition of growth at 10 µM (TK-10) was under 1%. The inhibition of growth at 10 µM (CAKI-1) was under 1%, the inhibition of growth at 10 µM (MDA-MB-231) was under 1% and the inhibition of growth at 10 µM (UACC-62) was 25.6%. It also gave an inhibition of growth at 10 µM (RXF 393) of under 1%, an inhibition of growth at 10 µM (COLO 205) of under 1% and an inhibition of growth at 10 µM (HL-60) of under 1%. The inhibition of growth at 10 µM (MOLT-4) was 27.6%, the inhibition of growth at 10 µM (UO-31) was under 1% and the inhibition of growth at 10 µM (SNB-75) was 26.8%. It also gave an inhibition of growth at 10 µM (IGROV-1) of under 1%, an inhibition of growth at 10 µM (ACHN) of under 1% and an inhibition of growth at 10 µM (DU-145) of under 1%. The inhibition of growth at 10 µM (LOX IMVI) was under 1%, the inhibition of growth at 10 µM (Hs-578T) was under 1% and the inhibition of growth at 10 µM (NCI/ADR-RES) was under 1%. The inhibition of growth at 10 µM (786-0) was under 1%, the inhibition of growth at 10 µM (OVCAR-8) was under 1% and the inhibition of growth at 10 µM (SN12C) was under 1%. The inhibition of growth at 10 µM (HOP-92) was under 1%, the inhibition of growth at 10 µM (MCF7) was 1% and the inhibition of growth at 10 µM (SK-OV-3) was under 1%. For the same compound, the inhibition of growth at 10 µM (NCI-H522) was under 1%.
